# Measured values taken from ChEMBL document CHEMBL1129543, “Synthesis and evaluation of N-(phenylacetyl)trifluoromethanesulfonamides as anticonvulsant agents” (J Med Chem, 1996).
# Key:
# [1] = system: Mus musculus; assay: Anti-seizure activity was evaluated by Maximal electroshock seizure (MES) test at dose 300 mg/kg after 0.5 hours; ++ denotes antiseizure activity; assay type: functional, organism-based; design: dose 300 mg/kg
# Outline: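 Phase I screen in mice: ip injection at 30, 100, 300 and 600 mg/kg in 30% PEG 400 (0.01 mL/g). Test run 0.5 h and 4 h after dosing. 60-Hz AC, 50 mA, via corneal electrodes for 0.2 s. Protection means abolition of hind-leg tonic extension. Scored ++++ to + for activity at 30 to 600 mg/kg.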
# [2] = system: Mus musculus; assay: Anti-seizure activity was evaluated by Neurologic toxicity (rotarod test) at dose 300 mg/kg after 0.5 hours; ++ denotes antiseizure activity; assay type: functional, organism-based; design: dose 300 mg/kg
# Outline: (§1)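 Phase I neurotoxicity in mice by rotorod ataxia test. Compound given ip at 30, 100, 300 or 600 mg/kg in 30% PEG 400, read 0.5 h and 4 h after. Scored ++++ to + for toxicity at 30 to 600 mg/kg; - means no toxicity.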
# [3] = system: Mus musculus; assay: Anti-seizure activity was evaluated by Neurologic toxicity (rotarod test) at dose 600 mg/kg after 4.0 hours; + denotes neurotoxicity; assay type: functional, organism-based; design: dose 600 mg/kg; outline: as §1
# [4] = system: Mus musculus; assay: Anti-seizure activity was evaluated by Subcutaneous pentylenetetrazole seizure test at dose 300 mg/kg after 4.0 hours; ++ denotes antiseizure activity; assay type: functional, organism-based; design: dose 300 mg/kg
# Outline: (§2)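 Phase I screen in mice: ip dosing at 30, 100, 300 and 600 mg/kg in 30% PEG 400, read 0.5 h and 4 h after. Pentylenetetrazol given sc at CD97 (85 mg/kg). Protection means no clonic spasm of at least 5 s over 30 min. Scored ++++ to + for 30 to 600 mg/kg.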
# [5] = system: Mus musculus; assay: (§3) Median effective dose was evaluated by Maximal electroshock seizure test through intraperitoneal administration; assay type: functional; settings: ip
# Outline: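 Phase II in mice, ip dosing in 30% PEG 400. Groups of 6-12 mice per dose until at least three points fall in 10-90% protection.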
# [6] = system: Mus musculus; assay: Median effective dose was evaluated by subcutaneous pentylenetetrazole seizure test through intraperitoneal administration; assay type: functional
# Outline: (§4)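 Phase II in mice, ip dosing in 30% PEG 400. Groups of 6-12 mice per dose until at least three points fall in 10-90% protection. […] MES: 50 mA, 0.2 s corneal. scMet: pentylenetetrazol 85 mg/kg sc.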
# [7] = system: Mus musculus; assay: Median toxic dose was evaluated by […] through intraperitoneal administration; assay type: functional
# [8] = species: Mus musculus; assay: Time to peak activity was evaluated by Maximal electroshock seizure test in hours; assay type: functional
# [9] = species: Mus musculus; assay: Time to peak toxicity was evaluated by Maximal electroshock seizure test in hours; assay type: functional
# [10] = species: Rattus norvegicus; assay: Protective index (TD50/ED50) was determined against MES induced seizure in rat.; assay type: functional
# Outline: (§5)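 Oral dosing in 30% PEG 400: phase IV in mice (0.01 mL/g), phase VI in Sprague-Dawley rats (0.004 mL/g). ED50/TD50 found as in phase II, at the stated time of peak effect. MES current 50 mA in mice, 150 mA in rats. Toxicity by rotorod in mice; positional sense, gait and stance in rats. PI = TD50/ED50.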
# [11] = species: Rattus norvegicus; assay: Protective index (TD50/ED50) was determined against scMet induced seizure in rat.; assay type: functional; outline: as §5
# [12] = system: Mus musculus; assay: Inhibition of seizures induced in mice by a convulsant dose of up to 300 mg/kg; d= No protection; assay type: functional, organism-based; design: dose 300 mg/kg
# Outline: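 Convulsant (bicuculline, picrotoxin, strychnine or PTZ) given at CD97 as a 0.5% solution. Observed 30 min (45 min for picrotoxin). PI uses ip mouse TD50.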
# [13] = system: Mus musculus; assay: Inhibition of picrotoxin-induced seizures in mice by ip administration up to 300 mg/kg (d=No protection); assay type: functional, organism-based; design: dose 300 mg/kg
# Outline: (§6)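 Phase V differentiation in mice: test drug given ip at time of peak therapeutic effect, then the CD₉₇ of each convulsant (picrotoxin, bicuculline, strychnine) given ip as a 0.5% solution; observation 30 min for bicuculline and strychnine, 45 min for picrotoxin. Drug in 30% PEG 400, 0.01 mL/g. ED₅₀ with 95% confidence intervals from ≥3 points in the 10-90% protection range, groups of 6-12 mice.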
# [14] = system: Mus musculus; assay: Inhibition of seizures induced in mice by a convulsant dose of strychnine through ip administration; assay type: functional; outline: as §6
# [15] = species: Mus musculus; assay: Anti-seizure activity was evaluated by Neurologic toxicity (rotarod test) after 4.0 hours; - denotes no antiseizure activity; assay type: functional, organism-based; outline: as §1
# [16] = system: Mus musculus; assay: Anti-seizure activity was evaluated by Neurologic toxicity (rotarod test) at dose 600 mg/kg after 0.5 hours; + denotes neurotoxicity; assay type: functional, organism-based; design: dose 600 mg/kg; outline: as §1
# [17] = system: Mus musculus; assay: Anti-seizure activity was evaluated by Subcutaneous pentylenetetrazole seizure test at dose 600 mg/kg after 0.5 hours; + denotes neurotoxicity; assay type: functional, organism-based; design: dose 600 mg/kg; outline: as §2
# [18] = system: Mus musculus; assay: as §3; assay type: functional; settings: ip; outline: as §4; remark: listed apart in the source
# [19] = system: Mus musculus; assay: Median Effective dose was evaluated by Maximal electroshock seizure (MES) test in mice by oral administration; assay type: functional
# [20] = system: Mus musculus; assay: Median Effective dose was evaluated by Subcutaneous pentylenetetrazole seizure test in mice by oral administration; assay type: functional
# [21] = species: Mus musculus; assay: Median hypnotic dose was evaluated by loss of righting reflex; assay type: functional
# [22] = system: Mus musculus; assay: Median lethal dose was evaluated by mortality after 24 hr through ip injection administration; d= Hypnosis and death occurred; assay type: ADME, organism-based; settings: in vivo
# Outline: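 Mice were dosed ip in 30% PEG 400. Mortality was scored 24 h after injection in groups of eight. The 24-h LD₅₀ was derived as for the ED₅₀/TD₅₀, with 95% confidence intervals.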
# [23] = system: Mus musculus; assay: […] was evaluated by Neurologic toxicity (rotarod test) in mice by oral administration; assay type: functional
# Outline: (§7)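 Oral dosing in 30% PEG 400: phase IV in mice (0.01 mL/g), phase VI in Sprague-Dawley rats (0.004 mL/g). ED50/TD50 found as in phase II, at the stated time of peak effect. MES current 50 mA in mice, 150 mA in rats. PTZ sc 85 mg/kg in mice, 70 mg/kg in rats. Toxicity by rotorod in mice; positional sense, gait and stance in rats. PI = TD50/ED50.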
# [24] = system: Mus musculus; assay: Time to peak effect in mice was evaluated by Maximal electroshock seizure (MES) test in hours by oral administration; assay type: functional; outline: as §7
# [25] = system: Mus musculus; assay: Time to peak effect in mice was evaluated by Neurologic toxicity (rotarod test) in hours by oral administration; assay type: functional; outline: as §7
# [26] = system: Mus musculus; assay: Time to peak effect in mice was evaluated by Subcutaneous pentylenetetrazole seizure test in hours by oral administration; assay type: functional; outline: as §7
# [27] = system: Rattus norvegicus; assay: Median Effective dose was evaluated by Maximal electroshock seizure (MES) test in Rats by oral administration; assay type: functional
# [28] = system: Rattus norvegicus; assay: Median Effective dose was evaluated by Subcutaneous pentylenetetrazole seizure test in Rats by oral administration up to 40 mg/kg; b=no protection; assay type: functional, organism-based; design: dose 40 mg/kg; outline: as §7
# [29] = species: Rattus norvegicus; assay: Induction of p-nitroanisole-O-dimethylase enzyme was evaluated in units of nmol/min per mg liver of chronic treated rats; assay type: functional
# Outline: (§8)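 Rats (eight per group) given 6 mg/kg po daily, then kept on the same regimen 2 more days. Weights taken on day 7. On day 8 rats decapitated; livers perfused with 0.9% NaCl, weighed and homogenized in 0.25 M sucrose. Microsomal assays per Franklin and Estabrook. Values given as average and deviation.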
# [30] = species: Rattus norvegicus; assay: zInduction of NADPH cytochrome C reductase enzyme was evaluated in units of nmol/min per mg liver of chronic treated rats; assay type: functional; outline: as §8
# [31] = system: Rattus norvegicus; assay: […] was evaluated by Neurologic toxicity (rotarod test) in Rats by oral administration; assay type: functional
# [32] = system: Rattus norvegicus; assay: Time to peak effect in Rats was evaluated by Maximal electroshock seizure (MES) test in hours by oral administration; assay type: functional; outline: as §7
# [33] = system: Rattus norvegicus; assay: Time to peak effect in Rats was evaluated by Subcutaneous pentylenetetrazole seizure test in hours by oral administration; assay type: functional; outline: as §7
# [34] = species: Rattus norvegicus; assay: Total liver Protein up to 7th day was evaluated in mg/liver of chronic treated rats; assay type: functional; outline: as §8
# [35] = system: Rattus norvegicus; assay: The loss of righting reflex time was evaluated in acute control rats by hexobarbital injection at a hypnotic dose 100 mg/kg; assay type: functional
# Outline: (§9)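 Rats, eight per group, dosed po daily: vehicle for 4 days then 6 mg/kg on day 5 (acute), or 6 mg/kg daily for 5 days (chronic). Hexobarbital 100 mg/kg ip on day 6. Loss-of-righting-reflex time recorded to the nearest minute; group mean taken.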
# [36] = system: Rattus norvegicus; assay: The loss of righting reflex time was evaluated in chronic treated rats by hexobarbital injection at a hypnotic dose 100 mg/kg; assay type: functional; outline: as §9
# [37] = species: Rattus norvegicus; assay: Total body weight up to 7th day was evaluated in grams of chronic treated rats; assay type: functional; outline: as §8
# [38] = system: Rattus norvegicus; assay: Time to peak effect in Rats was evaluated by Neurologic toxicity (rotarod test) in hours by oral administration; assay type: functional
# [39] = species: Rattus norvegicus; assay: Induction of cytochrome P-450 enzyme was evaluated in units of nmol of enzyme/mg liver of chronic treated rats
structure (smiles),measurement,setting,value
COc1ccc(CC(=O)NS(=O)(=O)C(F)(F)F)cc1,Activity,[1],Antiseizure activity
same,Activity,[2],Antiseizure activity
same,Activity,[3],Antiseizure activity
same,Activity,[4],Antiseizure activity
same,ED50,[5],33 mg/kg
same,ED50,[6],53 mg/kg
same,TD50,[7],557 mg/kg
same,TPE,[8],2
same,TPE,[9],0.5
same,PI,[10],17
same,PI,[11],10
O=C(Cc1ccccc1)NS(=O)(=O)C(F)(F)F,ED50,[12],No protection
same,ED50,[13],No protection
same,ED50,[14],56 mg/kg
same,Activity,[15],No activity
same,Activity,[16],Antiseizure activity
same,Activity,[17],Antiseizure activity
same,ED50,[18],6.2 mg/kg
same,ED50,[6],10 mg/kg
same,ED50,[19],8.4 mg/kg
same,ED50,[20],60 mg/kg
same,HD50,[21],522 mg/kg
same,LD50,[22],No protection
same,TD50,[23],> 1000 mg/kg
same,TD50,[7],329 mg/kg
same,TPE,[8],6
same,TPE,[24],8 h
same,TPE,[25],24 h
same,TPE,[26],8 h
same,TPE,[9],24
same,ED50,[27],6.1 mg/kg
same,ED50,[28],No protection
same,Induction,[29],0.36
same,Induction,[30],109.9
same,TD50,[31],40 mg/kg
same,TPE,[32],8 h
same,TPE,[33],8 h
same,Protein,[34],40.4
same,Sleep time,[35],33
same,Sleep time,[36],51
same,PI,[10],53
same,PI,[11],34
same,Weight,[37],128.8
same,TPE,[38],24 h
same,Induction,[39],0.41
